From ChEMBL document CHEMBL3352454, “From mixed sigma-2 receptor/P-glycoprotein targeting agents to selective P-glycoprotein modulators: small structural changes address the mechanism of interaction at the efflux pump” (Eur J Med Chem, 2015)
Activity calls are given as the source filed them. No cut-off for these calls is given here.

Assays:
[1] = molecular target: Sigma non-opioid intracellular receptor 1 (Cavia porcellus, UniProt Q60492); test: Displacement of [3H]-(+)-pentazocine from guinea pig brain sigma1 receptor by scintillation counting analysis
[2] = Displacement of [3H]DTG from rat liver sigma2 receptor by scintillation counting analysis in presence of pentazocine
[3] = Inhibition of P-glycoprotein (unknown origin) expressed in MDCK cells assessed as reduction of calcein-AM transport after 30 mins by fluorescence assay; assay type: cell-based, Homo sapiens
How it was run: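 Confluent MDCK-MDR1 monolayers (50,000 cells/well, overnight) preincubated with compound (0.1–100 µM in medium) 30 min at 37 °C, then Calcein-AM added (2.5 µM final) for 30 min. Washed three times with ice-cold PBS; calcein fluorescence read at ex 485/em 535 nm versus untreated basal. EC50 from fit of % fluorescence increase versus log dose.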

MDCK = test: Inhibition of P-glycoprotein (unknown origin) expressed in MDCK cells assessed as ATP depletion at 100 uM by bioluminescence ATP assay; assay type: cell-based; conditions: Homo sapiens
How it was run: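 MDCK-MDR1 cells (human MDR1-transfected) plated, incubated overnight at 37 °C, 5% CO2, then exposed to test compound in complete medium for 2 h at 37 °C. Cells lysed; ATP measured by firefly luciferase/D-luciferin luminescence after 10 min dark adaptation. Percentage ATP depletion reported at 100 μM.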

[4] = molecular target: Sigma non-opioid intracellular receptor 1 (Cavia porcellus) (UniProt Q60492); test: Displacement of [3H]-(+)-pentazocine from guinea pig brain sigma1 receptor at […] by scintillation counting analysis
[5] = Displacement of [3H]DTG from rat liver sigma2 receptor at 10^-11 M by scintillation counting analysis in presence of pentazocine

Sigma non-opioid intracellular receptor 1, sequence (Q60492 whole entry): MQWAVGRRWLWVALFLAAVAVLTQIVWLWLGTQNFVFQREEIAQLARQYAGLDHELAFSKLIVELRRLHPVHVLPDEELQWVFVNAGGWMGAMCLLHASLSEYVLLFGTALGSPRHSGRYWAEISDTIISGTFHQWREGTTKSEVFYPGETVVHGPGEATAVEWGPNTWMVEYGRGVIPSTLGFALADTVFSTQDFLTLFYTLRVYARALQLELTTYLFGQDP
Sigma non-opioid intracellular receptor 1 (Cavia porcellus), sequence (Q60492 whole entry): as above

Compound	Ki [1]	Ki [2]	EC50 [3]	inhibition (MDCK)	inhibition [4]	inhibition [5]
COc1cc2c(cc1OC)CN(CCCCn1c3ccccc3c3ccccc31)CC2	2.19 µM	4e-05 µM	0.42 µM	Active		
COc1cccc2c1CCCC2CCC(=O)N1CCC2(CC1)OCc1ccccc12 (stereo unspecified)	0.26 µM	3.21 µM	5.42 µM			
COc1cc2c(cc1OC)CN(CC(=O)NCc1cn(-c3ccc(F)cc3)c3ccccc13)CC2	> 5 µM	1.62 µM	0.92 µM			
COc1cccc2c1CCCC2CCCN1CCC2(CC1)OCc1ccccc12 (stereo unspecified)		0.0406 µM	2.68 µM		76%	
COc1cc2c(cc1OC)CN(CC(=O)N[C@@H]1CCCc3c(OC)cccc31)CC2	> 5 µM	1.95 µM	9.6 µM			
COc1cc2c(cc1OC)C(=O)N(CCCCc1cn(-c3ccc(F)cc3)c3ccccc13)CC2	> 5 µM	> 10 µM	2.34 µM	inactive		
COc1cc2c(cc1OC)CN(C(=O)CCCc1cn(-c3ccc(F)cc3)c3ccccc13)CC2	> 5 µM	> 10 µM	2.25 µM	Active		
COc1cc2c(cc1OC)CN(CCCC1CCCc3c(OC)cccc31)CC2 (stereo unspecified)			1.15 µM	Active		96%
COc1cc2c(cc1OC)CN(C(=O)CCC1CCCc3c(OC)cccc31)CC2 (stereo unspecified)	> 5 µM	> 10 µM	2.9 µM	Active		
COc1cc2c(cc1OC)CN(CCCCc1cn(-c3ccc(F)cc3)c3ccccc13)CC2	1.39 µM	0.00534 µM	0.21 µM	inactive		
COc1cc2c(cc1OC)CN(CC/C=C1\CCCc3c(OC)cccc31)CC2			0.82 µM			
COc1cc2c(cc1OC)CN(CCCC(=O)n1c3ccccc3c3ccccc31)CC2	> 5 µM	> 10 µM	0.82 µM	Active		
COc1cc2c(cc1OC)CN(CC(=O)NC1CCCc3c(OC)cccc31)CC2 (racemic)	> 5 µM	1.8 µM	10 µM			
COc1cccc2c1CCCC2CCCN1CCC(C2CCCCC2)CC1 (stereo unspecified)		0.0188 µM	1.92 µM			
COc1cccc2c1CCCC2CCC(=O)N1CCC(c2ccc(F)cc2)CC1 (stereo unspecified)	2.93 µM	6.52 µM	26 µM			
COc1cc2c(cc1OC)CN(CC(=O)N[C@H]1CCCc3c(OC)cccc31)CC2	> 5 µM	1.76 µM	10 µM			
COc1cccc2c1CCCC2CCC(=O)N1CCC(C2CCCCC2)CC1 (stereo unspecified)	> 5 µM	> 10 µM	30.9 µM			
COc1cccc2c1CCCC2CCCN1CCC(c2ccc(F)cc2)CC1 (stereo unspecified)		0.0226 µM	1.98 µM		80%	
COc1cc2c(cc1OC)C(=O)N(CCCCn1c3ccccc3c3ccccc31)CC2	> 5 µM	> 10 µM	1.91 µM	30%		
